Measured values published in ChEMBL document CHEMBL4689842, “EUbOPEN Chemogenomics Library wave 1” (2021).

Experiments:
Format in all cases: toxicity, cell-based
Fibroblast [1] = experiment: Multiplex assay against human fibroblast
Method in brief: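 On a CQ1 microscope at 37°C and 5% CO2, live cells were imaged after compound addition. They had been stained at seeding with Hoechst33342, BioTracker Green Microtubule Cytoskeleton Dye, MitoTracker Red and Annexin V Alexa Fluor 680. CellPathfinder machine-learning gating assigned cells to Hoechst high-intensity objects or normal cells, normal cells to healthy, pyknosed or fragmented nuclei, and pyknosed cells to mitotic or apoptotic. Tubulin, mitochondrial-mass and membrane-permeability phenotypes are per cents of healthy-nucleus cells.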

HEK-293T = experiment: Incucyte cell viability with HEK293T; details: human, 10 µM, compound concentration 10 uM; further: filed as whole numbers so only -1 and 0 and 1 occur
U2OS = experiment: Incucyte cell viability with U2OS; details: human, 10 µM, compound concentration 10 uM; further: filed as whole numbers so only -1 and 0 and 1 occur
Fibroblast [2] = experiment: Incucyte cell viability with human fibroblast; details: 10 µM, compound concentration 10 uM; further: filed as whole numbers so only -1 and 0 and 1 occur
[3] = 12 h, 1 µM, compound concentration 1 uM, replicate 1
[4] = 12 h, 1 µM, compound concentration 1 uM, replicate 2
[5] = 12 h, 10 µM, compound concentration 10 uM, replicate 1
[6] = 12 h, 10 µM, compound concentration 10 uM, replicate 2
[7] = 24 h, 1 µM, compound concentration 1 uM, replicate 1
[8] = 24 h, 1 µM, compound concentration 1 uM, replicate 2
[9] = 24 h, 10 µM, compound concentration 10 uM, replicate 1
[10] = 24 h, 10 µM, compound concentration 10 uM, replicate 2
[11] = 48 h, 1 µM, compound concentration 1 uM, replicate 1
[12] = 48 h, 1 µM, compound concentration 1 uM, replicate 2
[13] = 48 h, 10 µM, compound concentration 10 uM, replicate 1
[14] = 48 h, 10 µM, compound concentration 10 uM, replicate 2
[15] = 0 h, replicate number 1, timepoint 0 hours
[16] = 6 h, replicate number 1, timepoint 6 hours
[17] = 12 h, replicate number 1, timepoint 12 hours
[18] = 18 h, replicate number 1, timepoint 18 hours
[19] = 24 h, replicate number 1, timepoint 24 hours

Compound: CCCCN(CC)c1nc(C)nc2c1c(C)cn2-c1c(C)cc(C)cc1C.Cl
- Population Apoptotic (%) (Fibroblast [1]; [3]): 63%
- Population Fragmented Nuclei (%) (Fibroblast [1]; [3]): 23%
- Population Healthy Nuclei (%) (Fibroblast [1]; [3]): 44%
- Population Hoechst High Intensity Objects (%) (Fibroblast [1]; [3]): 11%
- Population Membrane Permeable-Phenotype (%) (Fibroblast [1]; [3]): 27%
- Population Mitochondria Different-Phenotype (%) (Fibroblast [1]; [3]): 9%
- Population Mitotic Cells (%) (Fibroblast [1]; [3]): 36%
- Population Normal (%) (Fibroblast [1]; [3]): 88%
- Population Pyknosed Nuclei (%) (Fibroblast [1]; [3]): 31%
- Population Tubulin-Different-Phenotype (%) (Fibroblast [1]; [3]): 46%
- Total Cell Count (Fibroblast [1]; [3]): 108
- Population Apoptotic (%) (Fibroblast [1]; [4]): 55%
- Population Fragmented Nuclei (%) (Fibroblast [1]; [4]): 13%
- Population Healthy Nuclei (%) (Fibroblast [1]; [4]): 77%
- Population Hoechst High Intensity Objects (%) (Fibroblast [1]; [4]): 3%
- Population Membrane Permeable-Phenotype (%) (Fibroblast [1]; [4]): 5%
- Population Mitochondria Different-Phenotype (%) (Fibroblast [1]; [4]): 8%
- Population Mitotic Cells (%) (Fibroblast [1]; [4]): 44%
- Population Normal (%) (Fibroblast [1]; [4]): 96%
- Population Pyknosed Nuclei (%) (Fibroblast [1]; [4]): 9%
- Population Tubulin-Different-Phenotype (%) (Fibroblast [1]; [4]): 14%
- Total Cell Count (Fibroblast [1]; [4]): 95
- Population Apoptotic (%) (Fibroblast [1]; [5]): 57%
- Population Fragmented Nuclei (%) (Fibroblast [1]; [5]): 30%
- Population Healthy Nuclei (%) (Fibroblast [1]; [5]): 37%
- Population Hoechst High Intensity Objects (%) (Fibroblast [1]; [5]): 13%
- Population Membrane Permeable-Phenotype (%) (Fibroblast [1]; [5]): 32%
- Population Mitochondria Different-Phenotype (%) (Fibroblast [1]; [5]): 16%
- Population Mitotic Cells (%) (Fibroblast [1]; [5]): 42%
- Population Normal (%) (Fibroblast [1]; [5]): 86%
- Population Pyknosed Nuclei (%) (Fibroblast [1]; [5]): 31%
- Population Tubulin-Different-Phenotype (%) (Fibroblast [1]; [5]): 84%
- Total Cell Count (Fibroblast [1]; [5]): 76
- Population Apoptotic (%) (Fibroblast [1]; [6]): 20%
- Population Fragmented Nuclei (%) (Fibroblast [1]; [6]): 9%
- Population Healthy Nuclei (%) (Fibroblast [1]; [6]): 83%
- Population Hoechst High Intensity Objects (%) (Fibroblast [1]; [6]): 6%
- Population Membrane Permeable-Phenotype (%) (Fibroblast [1]; [6]): 4%
- Population Mitochondria Different-Phenotype (%) (Fibroblast [1]; [6]): 55%
- Population Mitotic Cells (%) (Fibroblast [1]; [6]): 80%
- Population Normal (%) (Fibroblast [1]; [6]): 93%
- Population Pyknosed Nuclei (%) (Fibroblast [1]; [6]): 6%
- Population Tubulin-Different-Phenotype (%) (Fibroblast [1]; [6]): 19%
- Total Cell Count (Fibroblast [1]; [6]): 78
- Population Apoptotic (%) (Fibroblast [1]; [7]): 57%
- Population Fragmented Nuclei (%) (Fibroblast [1]; [7]): 30%
- Population Healthy Nuclei (%) (Fibroblast [1]; [7]): 49%
- Population Hoechst High Intensity Objects (%) (Fibroblast [1]; [7]): 11%
- Population Membrane Permeable-Phenotype (%) (Fibroblast [1]; [7]): 21%
- Population Mitochondria Different-Phenotype (%) (Fibroblast [1]; [7]): 8%
- Population Mitotic Cells (%) (Fibroblast [1]; [7]): 42%
- Population Normal (%) (Fibroblast [1]; [7]): 88%
- Population Pyknosed Nuclei (%) (Fibroblast [1]; [7]): 20%
- Population Tubulin-Different-Phenotype (%) (Fibroblast [1]; [7]): 36%
- Total Cell Count (Fibroblast [1]; [7]): 107
- Population Apoptotic (%) (Fibroblast [1]; [8]): 29%
- Population Fragmented Nuclei (%) (Fibroblast [1]; [8]): 13%
- Population Healthy Nuclei (%) (Fibroblast [1]; [8]): 70%
- Population Hoechst High Intensity Objects (%) (Fibroblast [1]; [8]): 5%
- Population Membrane Permeable-Phenotype (%) (Fibroblast [1]; [8]): 3%
- Population Mitochondria Different-Phenotype (%) (Fibroblast [1]; [8]): 6%
- Population Mitotic Cells (%) (Fibroblast [1]; [8]): 70%
- Population Normal (%) (Fibroblast [1]; [8]): 94%
- Population Pyknosed Nuclei (%) (Fibroblast [1]; [8]): 15%
- Population Tubulin-Different-Phenotype (%) (Fibroblast [1]; [8]): 7%
- Total Cell Count (Fibroblast [1]; [8]): 116
- Population Apoptotic (%) (Fibroblast [1]; [9]): 73%
- Population Fragmented Nuclei (%) (Fibroblast [1]; [9]): 30%
- Population Healthy Nuclei (%) (Fibroblast [1]; [9]): 47%
- Population Hoechst High Intensity Objects (%) (Fibroblast [1]; [9]): 26%
- Population Membrane Permeable-Phenotype (%) (Fibroblast [1]; [9]): 14%
- Population Mitochondria Different-Phenotype (%) (Fibroblast [1]; [9]): 32%
- Population Mitotic Cells (%) (Fibroblast [1]; [9]): 26%
- Population Normal (%) (Fibroblast [1]; [9]): 73%
- Population Pyknosed Nuclei (%) (Fibroblast [1]; [9]): 21%
- Population Tubulin-Different-Phenotype (%) (Fibroblast [1]; [9]): 88%
- Total Cell Count (Fibroblast [1]; [9]): 97
- Population Apoptotic (%) (Fibroblast [1]; [10]): 25%
- Population Fragmented Nuclei (%) (Fibroblast [1]; [10]): 8%
- Population Healthy Nuclei (%) (Fibroblast [1]; [10]): 80%
- Population Hoechst High Intensity Objects (%) (Fibroblast [1]; [10]): 4%
- Population Membrane Permeable-Phenotype (%) (Fibroblast [1]; [10]): 3%
- Population Mitochondria Different-Phenotype (%) (Fibroblast [1]; [10]): 54%
- Population Mitotic Cells (%) (Fibroblast [1]; [10]): 75%
- Population Normal (%) (Fibroblast [1]; [10]): 95%
- Population Pyknosed Nuclei (%) (Fibroblast [1]; [10]): 11%
- Population Tubulin-Different-Phenotype (%) (Fibroblast [1]; [10]): 21%
- Total Cell Count (Fibroblast [1]; [10]): 74
- Population Apoptotic (%) (Fibroblast [1]; [11]): 50%
- Population Fragmented Nuclei (%) (Fibroblast [1]; [11]): 24%
- Population Healthy Nuclei (%) (Fibroblast [1]; [11]): 61%
- Population Hoechst High Intensity Objects (%) (Fibroblast [1]; [11]): 16%
- Population Membrane Permeable-Phenotype (%) (Fibroblast [1]; [11]): 13%
- Population Mitochondria Different-Phenotype (%) (Fibroblast [1]; [11]): 6%
- Population Mitotic Cells (%) (Fibroblast [1]; [11]): 50%
- Population Normal (%) (Fibroblast [1]; [11]): 83%
- Population Pyknosed Nuclei (%) (Fibroblast [1]; [11]): 14%
- Population Tubulin-Different-Phenotype (%) (Fibroblast [1]; [11]): 32%
- Total Cell Count (Fibroblast [1]; [11]): 118
- Population Apoptotic (%) (Fibroblast [1]; [12]): 100%
- Population Fragmented Nuclei (%) (Fibroblast [1]; [12]): 26%
- Population Healthy Nuclei (%) (Fibroblast [1]; [12]): 71%
- Population Hoechst High Intensity Objects (%) (Fibroblast [1]; [12]): 6%
- Population Membrane Permeable-Phenotype (%) (Fibroblast [1]; [12]): 6%
- Population Mitochondria Different-Phenotype (%) (Fibroblast [1]; [12]): 4%
- Population Mitotic Cells (%) (Fibroblast [1]; [12]): 0%
- Population Normal (%) (Fibroblast [1]; [12]): 93%
- Population Pyknosed Nuclei (%) (Fibroblast [1]; [12]): 2%
- Population Tubulin-Different-Phenotype (%) (Fibroblast [1]; [12]): 46%
- Total Cell Count (Fibroblast [1]; [12]): 93
- Population Apoptotic (%) (Fibroblast [1]; [13]): 75%
- Population Fragmented Nuclei (%) (Fibroblast [1]; [13]): 43%
- Population Healthy Nuclei (%) (Fibroblast [1]; [13]): 51%
- Population Hoechst High Intensity Objects (%) (Fibroblast [1]; [13]): 20%
- Population Membrane Permeable-Phenotype (%) (Fibroblast [1]; [13]): 13%
- Population Mitochondria Different-Phenotype (%) (Fibroblast [1]; [13]): 18%
- Population Mitotic Cells (%) (Fibroblast [1]; [13]): 25%
- Population Normal (%) (Fibroblast [1]; [13]): 79%
- Population Pyknosed Nuclei (%) (Fibroblast [1]; [13]): 4%
- Population Tubulin-Different-Phenotype (%) (Fibroblast [1]; [13]): 60%
- Total Cell Count (Fibroblast [1]; [13]): 104
- Population Apoptotic (%) (Fibroblast [1]; [14]): 66%
- Population Fragmented Nuclei (%) (Fibroblast [1]; [14]): 46%
- Population Healthy Nuclei (%) (Fibroblast [1]; [14]): 50%
- Population Hoechst High Intensity Objects (%) (Fibroblast [1]; [14]): 12%
- Population Membrane Permeable-Phenotype (%) (Fibroblast [1]; [14]): 20%
- Population Mitochondria Different-Phenotype (%) (Fibroblast [1]; [14]): 10%
- Population Mitotic Cells (%) (Fibroblast [1]; [14]): 33%
- Population Normal (%) (Fibroblast [1]; [14]): 87%
- Population Pyknosed Nuclei (%) (Fibroblast [1]; [14]): 3%
- Population Tubulin-Different-Phenotype (%) (Fibroblast [1]; [14]): 89%
- Total Cell Count (Fibroblast [1]; [14]): 189
- Growth Rate (HEK-293T; [15]): 0
- Growth Rate (HEK-293T; [16]): 0
- Growth Rate (HEK-293T; [17]): 0
- Growth Rate (HEK-293T; [18]): 0
- Growth Rate (HEK-293T; [19]): 0
- Growth Rate (U2OS; [15]): 0
- Growth Rate (U2OS; 6 h, replicate number 2, timepoint 6 hours): 1
- Growth Rate (U2OS; [17]): 0
- Growth Rate (U2OS; [18]): 0
- Growth Rate (U2OS; 18 h, replicate number 2, timepoint 18 hours): 1
- Growth Rate (U2OS; [19]): 0
- Growth Rate (U2OS; 24 h, replicate number 2, timepoint 24 hours): 1
- Growth Rate (Fibroblast [2]; [15]): 1
- Growth Rate (Fibroblast [2]; [16]): 0
- Growth Rate (Fibroblast [2]; [17]): 0
- Growth Rate (Fibroblast [2]; [18]): 0
- Growth Rate (Fibroblast [2]; [19]): 0
